Screens: PubChem BioAssay, The Scripps Research Institute Molecular Screening Center
The list is not random: actives were taken first. Their share in the collection is about 1.8%.
DDE Tn7 FP inh: inhibitors of Tn7 peptide binding to human fibrin DD(E). AID 720508. 0.13% of 370,000 active. P02675. inhibition, % at 8.3 µM. FP displacement of FITC-Tn7 peptide from fibrin DD(E); 0% = median of compound wells per plate;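 active means inhibition above the mean of compounds falling within the control limits plus 3 SD of them, cut at about 14% in these data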
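Test system: human clot-derived fibrin DD(E) complex / Quantity: 2 µM final DD(E) protein / Incubation: 10 min plus 3 h, room temperature / Measured by: fluorescence polarization / Benchmarks: high control of 10 µM Aha-Tn7 peptide / Replicates: singlicate testing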
ABHD4 inh: inhibits mouse alpha/beta hydrolase domain 4 | Q8VD66 | purified mABHD4, FP-Rh probe fluorescence polarization | inhibition, % at 8.92 µM | 0.54% of 370,000 active | AID 720543;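 active means inhibition exceeding the mean over every tested compound plus 3 SD, cut at about 30% in these data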
Target sequence (Q8VD66 whole entry, looked up, the tested form may be a part): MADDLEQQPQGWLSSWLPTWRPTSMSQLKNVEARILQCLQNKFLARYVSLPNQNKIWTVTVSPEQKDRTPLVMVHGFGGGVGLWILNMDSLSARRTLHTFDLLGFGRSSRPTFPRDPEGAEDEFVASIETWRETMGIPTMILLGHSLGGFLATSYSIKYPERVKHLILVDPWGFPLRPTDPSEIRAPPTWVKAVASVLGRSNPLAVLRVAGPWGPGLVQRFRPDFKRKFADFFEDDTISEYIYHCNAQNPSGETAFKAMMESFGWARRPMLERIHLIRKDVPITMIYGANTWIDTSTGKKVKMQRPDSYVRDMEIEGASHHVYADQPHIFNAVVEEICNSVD
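Test system: mABHD4 protein; Read-out basis: % inhibition; Incubation: 45 min + 60 min at 25 °C; Repeats: single replicate; Technique: fluorescence polarization with parallel and perpendicular emission, 525/598 nm; Compound: 8.92 µM, single dose; Benchmarks: full inhibition S159A mutant plus DMSO, zero as sample-well median.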
SIAE inh: human SIAE inhibition, primary screen; Q9HAT2; SIAE FP-Rh probe binding, fluorescence polarization; inhibition, % at 9.66 µM; 0.69% of 370,000 active; AID 1053197;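 active means inhibition above a cutoff: mean of compounds within the control limits plus 3 SD of those, cut at about 17% in these data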
TCR-CD3 inh: human TCR-CD3 binding inhibition | inhibition, % at 9.4 µM | 0.37% of 360,000 active | TAMRA-labeled TCR probe fluorescence, biochemical | AID 651800; in the data active means inhibition above about 19%;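 further: recombinant mutant TCR 2C K166C tagged with TAMRA read by polarization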
HTRA1 inh: HTRA1 (human) protease inhibition; recombinant HTRA1, FP-rhodamine activity-based probe, fluorescence polarization; inhibition, % at 5.96 µM; 0.5% of 340,000 active; in the data active means inhibition above about 36%
DDE Tn6 FP inh: disrupts Tn6 cyclic peptide binding to fibrin D-Dimer-E complex. P02675. Fibrin DD(E) TRITC-Tn6 fluorescence polarization displacement. inhibition, % at 8.3 µM. 0.21% of 370,000 active;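 active means inhibition above a per-campaign cutoff: mean of compounds within control limits plus 3 SD, cut at about 15% in these data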
SIAE inh conf: human SIAE inhibition, confirmation | 13% of 2,300 active | SIAE FP-Rh activity-based probe, fluorescence polarization | shares compounds with SIAE inh | inhibition, % at 9.66 µM | AID 1117263;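 active means mean inhibition of the replicates above the hit cutoff set in the primary screen, cut at about 17% in these data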;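 further: inhibitors lower polarization as more probe stays unbound to SIAE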
Of the large screens only hits and unclear results are named; the others gave an inactive call (follow-up assays come after a bar, where shown).

COc1cccc(CNc2ncnc3cc(Cl)ccc23)c1	none
Cc1nn2c(-c3ccc(S(=O)(=O)N4CCN(CCO)CC4)o3)nnc2c2ccccc12	none
COc1ccccc1/C=N\NC(=O)c1c(C)nc2ccc(Cl)cn12	none
CCN1CCCC1CNC(=O)C(=O)NC(C)c1ccccc1 (stereo not drawn)	SIAE inh 19.3 | SIAE inh conf inactive
O=C(N/N=C/c1c[nH]c2ccccc12)c1cc(Cl)ccc1O	SIAE inh 17.5 | SIAE inh conf inactive
O=C(NCC1CCCO1)c1ccccc1 (stereo not drawn)	SIAE inh 17 | SIAE inh conf inactive
Cc1ccc(NC(=O)CSc2nnc3ccc(-c4ccncc4)nn23)cc1	none
Cc1ccccc1C(=O)Nc1nnc(-c2cccnc2)o1	SIAE inh 18 | SIAE inh conf inactive
COC(=O)c1ccc2nc(-c3ccco3)c(Cc3ccccc3OC)n2c1	none (no result: HTRA1 inh)
Cc1cc(C)n2nc(C(=O)OCC(=O)Nc3ccc(F)cc3F)nc2n1	none
O=C(CCc1nnc(-c2ccc(-c3ccccc3)cc2)o1)NCCc1ccccn1	none
CCCCCCSc1cccc(-c2nc3cc(C)ccn3c2NCc2ccccc2)c1	none
COc1ccc(C(=O)Nc2ccc(N3CCOCC3)cc2)cc1S(=O)(=O)NC1CCCC1	SIAE inh 17 | SIAE inh conf inactive
O=C(O)Cn1c(CCS(=O)(=O)c2ccc(Br)cc2)nc2ccccc21	SIAE inh 29 | SIAE inh conf inactive
Cc1c(C(=O)N/N=C/c2ccc(-c3ccccc3[N+](=O)[O-])o2)sc(N)c1C#N	SIAE inh 26 | SIAE inh conf inactive
CN(C)N1C(N)=C(C#N)C(c2ccccc2F)C2=C1CC(C)(C)CC2=O (stereo not drawn)	SIAE inh 24.8 | SIAE inh conf inactive
CC[C@H](C)[C@@H](CO)NC(=O)[C@H]1O[C@@H](n2ccc(=O)[nH]c2=O)[C@H](O)[C@@H]1O	SIAE inh 88.1 (no result: HTRA1 inh) | SIAE inh conf 78.3
CCCC[C@@H]1CNC(=S)N1CCc1cccc(F)c1	none
COC(=O)CCCNC(=O)CCc1nnc(-c2ccc(-c3ccccc3)cc2)o1	SIAE inh 18 | SIAE inh conf inactive
O=C1C(Cl)=C(N2CCCCCC2)C(=O)N1c1ccc(Cl)cc1	none
CCCSc1nc2sc3c(c2c(=O)[nH]1)CCN(Cc1ccccc1)C3	none (no result: DDE Tn7 FP inh, ABHD4 inh, SIAE inh, TCR-CD3 inh, DDE Tn6 FP inh)
COc1ccc(C(=O)OCCCN(C)C2CN(Cc3cn(Cc4ccccc4F)nn3)S(=O)(=O)C2)cc1OC (stereo not drawn)	none (no result: TCR-CD3 inh, HTRA1 inh)
CN[C@H]1C[C@H]2c3[nH]c4c(-c5cccc(C)c5)cccc4c3CCN2C(=O)[C@H]1[C@H](C)O	none (no result: TCR-CD3 inh, HTRA1 inh)
Cc1cccc(CC(=O)NCC(=O)NCc2cc(=O)n(C)c(=O)n2C)c1	none
COC(=O)C1=C(C)NC(C)=C(C(=O)OC)C1c1cc2cc(C)ccc2[nH]c1=O	none
CCCCN(CC)CCNC(=O)c1cn(CCOC)c(=O)c2c1c1ccccc1n2C	none
COc1ccc2nc(C(c3ccc(C)cc3)n3c(-c4ccccc4Br)nc4ccccc43)[nH]c2c1 (stereo not drawn)	SIAE inh 27 (no result: HTRA1 inh) | SIAE inh conf inactive
CCOC(=O)C1(Cc2ccc(Cl)cc2)CCN(Cc2ccon2)CC1	none
CSc1cccc(NC(=S)N(CCN(C)C)C(C)c2ccncc2)c1 (stereo not drawn)	SIAE inh 23 | SIAE inh conf inactive
O=C(O)c1cc2ccccc2c2c1C(=O)c1ccccc1-2	none
O=C(CN1C(=O)NC2(CCCCC2)C1=O)Nc1cc(C(F)(F)F)ccc1N1CCCCC1	none
CN(C)/C=C(\C(=O)c1ccc(Cl)cc1)c1nnnn1-c1ccc(Cl)cc1	SIAE inh 18.3 | SIAE inh conf inactive
COc1ccccc1NC(=O)NN1CCCCC1	none
COc1ccc(-c2nc3cccc(C)n3c2NCc2ccco2)cc1OC	SIAE inh 25.1 | SIAE inh conf inactive
CCOC(=O)c1c(N)sc(N)c1C(=O)OCC	none
O=C(NC(=S)NNC(=O)c1cccs1)c1ccco1	SIAE inh 19.2 | SIAE inh conf inactive
CN(C)c1cccc(CNC(=O)c2csc([C@@H]3O[C@H](CO)[C@H](O)[C@H](O)[C@H]3O)n2)c1	SIAE inh 19.9 (no result: HTRA1 inh) | SIAE inh conf inactive
Cc1cc(C)n2c(SCC(=O)N(CCC#N)c3ccc4c(c3)OCCO4)nnc2n1	none
Cc1c(N/N=C(\C#N)C(=O)c2ccc(Cl)cc2)c(=O)n(-c2ccccc2)n1C	SIAE inh 18.2 | SIAE inh conf inactive
COCCNC(=O)CN(C(=O)Cn1nnc2ccccc21)c1cccc(C)c1C	none
CC(=O)Nc1ccc(NC2=CC(=O)c3ccccc3C2=O)cc1	none
CN(C)CCCN(C(=O)c1ccc(S(=O)(=O)N(C)Cc2ccccc2)cc1)c1nc2cc3c(cc2s1)OCO3	SIAE inh 22 | SIAE inh conf inactive
COc1ccc(C)cc1N(CC(=O)N1CCCC1)S(C)(=O)=O	SIAE inh 17.5 | SIAE inh conf inactive
Oc1nc(Nc2ccc(F)cc2)sc1/C=C1\C=Nc2ccccc21	none
COCCNc1nc(NCC2CCCCC2)c2sc(-c3ccccc3)cc2n1	SIAE inh 20.5 (no result: HTRA1 inh) | SIAE inh conf 32.2
COCCNc1nc(NCCOc2ccccc2Cl)c2sc(-c3ccccc3)cc2n1	SIAE inh 20.0 (no result: HTRA1 inh) | SIAE inh conf 25.9
CCOC(=O)C1=C(C)OC(N)=C(C#N)C1c1cc(SCC)oc1C (stereo not drawn)	SIAE inh 19 | SIAE inh conf inactive
O=C(CNC(=O)c1ccc(Br)cc1)NCc1cccnc1	none
COc1ccc(-n2c(SCC(=O)Nc3ccc(S(=O)(=O)Nc4nccs4)cc3)nnc2-c2ccco2)cc1	none (no result: TCR-CD3 inh, HTRA1 inh)
CC(C)C(OC(=O)CN1C(=O)COc2ccccc21)C(=O)NC1CCCCC1 (stereo not drawn)	SIAE inh 18.2 | SIAE inh conf inactive
